Source: ChEMBL document CHEMBL5724801, “EUbOPEN Chemogenomics Library - Multiplex” (2024)
“And” between values parts separate entries of the source, which are not always exact repeats. Identical values can stand only once.

Columns and labels:
Fibroblast = test: Multiplex assay against human fibroblast; format: toxicity, cell-based
Summary of the method: (§1)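 With compound added, live cells were imaged on a CQ1 microscope at 37°C and 5% CO2; staining with Hoechst33342, BioTracker Green Microtubule Cytoskeleton Dye, MitoTracker Red and Annexin V Alexa Fluor 680 had been done at seeding. The CellPathfinder machine-learning gating scheme split cells into Hoechst high-intensity objects or normal cells, normal cells into healthy, pyknosed or fragmented nuclei, and pyknosed cells into mitotic or apoptotic. The tubulin, mitochondrial-mass and membrane-permeability phenotypes are per cents of healthy-nucleus cells.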

HEK-293T = test: Multiplex assay against HEK293T; format: toxicity, cell-based; details: human; summary of the method: as §1
[1] = 12 h, 1 µM, compound concentration 1 uM
[2] = 12 h, 10 µM, compound concentration 10 uM
[3] = 24 h, 1 µM, compound concentration 1 uM
[4] = 24 h, 10 µM, compound concentration 10 uM
[5] = 48 h, 1 µM, compound concentration 1 uM
[6] = 48 h, 10 µM, compound concentration 10 uM

CC(=O)NCC(=O)N1[C@@H]2CC[C@H]1c1ccc(Nc3ncc(C(F)(F)F)c(NC4CCC4)n3)cc12 [PF-03814735]
Population Apoptotic (%) (Fibroblast; [1]): 14.81% and 22.73% | Population Fragmented Nuclei (%) (Fibroblast; [1]): 12.78% and 6.01% | Population Healthy Nuclei (%) (Fibroblast; [1]): 72.22% and 81.97% | Population Hoechst High Intensity Objects (%) (Fibroblast; [1]): 0% | Population Membrane Permeable-Phenotype (%) (Fibroblast; [1]): 4.62% and 4% | Population Mitochondria Different-Phenotype (%) (Fibroblast; [1]): 7.69% and 10.67% | Population Mitotic Cells (%) (Fibroblast; [1]): 85.19% and 77.27% | Population Normal (%) (Fibroblast; [1]): 100% | Population Pyknosed Nuclei (%) (Fibroblast; [1]): 15% and 12.02% | Population Tubulin-Different-Phenotype (%) (Fibroblast; [1]): 20% and 22.67% | Total Cell Count (Fibroblast; [1]): 180 and 183 | Population Apoptotic (%) (Fibroblast; [2]): 46.51% and 79.49% | Population Fragmented Nuclei (%) (Fibroblast; [2]): 20.25% and 27.83% | Population Healthy Nuclei (%) (Fibroblast; [2]): 53.37% and 53.77% | Population Hoechst High Intensity Objects (%) (Fibroblast; [2]): 0% | Population Membrane Permeable-Phenotype (%) (Fibroblast; [2]): 25.29% and 34.21% | Population Mitochondria Different-Phenotype (%) (Fibroblast; [2]): 17.24% and 20.18% | Population Mitotic Cells (%) (Fibroblast; [2]): 53.49% and 20.51% | Population Normal (%) (Fibroblast; [2]): 100% | Population Pyknosed Nuclei (%) (Fibroblast; [2]): 26.38% and 18.4% | Population Tubulin-Different-Phenotype (%) (Fibroblast; [2]): 36.78% and 78.07% | Total Cell Count (Fibroblast; [2]): 163 and 212 | Population Apoptotic (%) (Fibroblast; [3]): 18.18% and 31.25% | Population Fragmented Nuclei (%) (Fibroblast; [3]): 18.48% and 9.2% | Population Healthy Nuclei (%) (Fibroblast; [3]): 75.54% and 81.61% | Population Hoechst High Intensity Objects (%) (Fibroblast; [3]): 0% | Population Membrane Permeable-Phenotype (%) (Fibroblast; [3]): 9.35% and 5.63% | Population Mitochondria Different-Phenotype (%) (Fibroblast; [3]): 5.76% and 6.34% | Population Mitotic Cells (%) (Fibroblast; [3]): 81.82% and 68.75% | Population Normal (%) (Fibroblast; [3]): 100% | Population Pyknosed Nuclei (%) (Fibroblast; [3]): 5.98% and 9.2% | Population Tubulin-Different-Phenotype (%) (Fibroblast; [3]): 17.99% and 28.87% | Total Cell Count (Fibroblast; [3]): 184 and 174 | Population Apoptotic (%) (Fibroblast; [4]): 39.13% and 90.32% | Population Fragmented Nuclei (%) (Fibroblast; [4]): 24.36% and 32.26% | Population Healthy Nuclei (%) (Fibroblast; [4]): 46.15% and 39.17% | Population Hoechst High Intensity Objects (%) (Fibroblast; [4]): 0% | Population Normal (%) (Fibroblast; [4]): 100% | Population Pyknosed Nuclei (%) (Fibroblast; [4]): 29.49% and 28.57% | Population Tubulin-Different-Phenotype (%) (Fibroblast; [4]): 31.94% and 67.06% | Total Cell Count (Fibroblast; [4]): 156 and 217 | Population Fragmented Nuclei (%) (Fibroblast; [5]): 18.54% and 6.41% | Population Healthy Nuclei (%) (Fibroblast; [5]): 75.28% and 89.74% | Population Hoechst High Intensity Objects (%) (Fibroblast; [5]): 0% | Population Membrane Permeable-Phenotype (%) (Fibroblast; [5]): 1.49% and 7.14% | Population Normal (%) (Fibroblast; [5]): 100% | Population Pyknosed Nuclei (%) (Fibroblast; [5]): 6.18% and 3.85% | Population Tubulin-Different-Phenotype (%) (Fibroblast; [5]): 14.18% and 30.71% | Total Cell Count (Fibroblast; [5]): 178 and 156 | Population Apoptotic (%) (Fibroblast; [6]): 36.84% and 83.78% | Population Fragmented Nuclei (%) (Fibroblast; [6]): 23.6% and 31.34% | Population Healthy Nuclei (%) (Fibroblast; [6]): 64.6% and 51.61% | Population Hoechst High Intensity Objects (%) (Fibroblast; [6]): 0% | Population Mitochondria Different-Phenotype (%) (Fibroblast; [6]): 26.92% and 25% | Population Normal (%) (Fibroblast; [6]): 100% | Population Pyknosed Nuclei (%) (Fibroblast; [6]): 11.8% and 17.05% | Total Cell Count (Fibroblast; [6]): 161 and 217 | Population Apoptotic (%) (HEK-293T; [1]): 13.45% and 7.26% | Population Fragmented Nuclei (%) (HEK-293T; [1]): 1.8% and 4% | Population Hoechst High Intensity Objects (%) (HEK-293T; [1]): 0.36% and 0% | Population Membrane Permeable-Phenotype (%) (HEK-293T; [1]): 0% and 5% | Population Mitochondria Different-Phenotype (%) (HEK-293T; [1]): 42.86% and 15% | Population Mitotic Cells (%) (HEK-293T; [1]): 86.55% and 92.74% | Population Normal (%) (HEK-293T; [1]): 99.64% and 100% | Population Pyknosed Nuclei (%) (HEK-293T; [1]): 42.81% and 82.67% | Total Cell Count (HEK-293T; [1]): 279 and 150 | Population Apoptotic (%) (HEK-293T; [2]): 22.73% and 21.78% | Population Fragmented Nuclei (%) (HEK-293T; [2]): 2.61% and 0.88% | Population Hoechst High Intensity Objects (%) (HEK-293T; [2]): 0.65% and 0% | Population Membrane Permeable-Phenotype (%) (HEK-293T; [2]): 0% | Population Mitochondria Different-Phenotype (%) (HEK-293T; [2]): 27.87% and 27.27% | Population Mitotic Cells (%) (HEK-293T; [2]): 77.27% and 78.22% | Population Normal (%) (HEK-293T; [2]): 99.35% and 100% | Population Pyknosed Nuclei (%) (HEK-293T; [2]): 57.52% and 89.38% | Population Tubulin-Different-Phenotype (%) (HEK-293T; [2]): 75.41% and 45.45% | Total Cell Count (HEK-293T; [2]): 154 and 113 | Population Apoptotic (%) (HEK-293T; [3]): 21.25% and 13.04% | Population Fragmented Nuclei (%) (HEK-293T; [3]): 1.47% and 2.07% | Population Healthy Nuclei (%) (HEK-293T; [3]): 75.07% and 34.48% | Population Hoechst High Intensity Objects (%) (HEK-293T; [3]): 0% | Population Membrane Permeable-Phenotype (%) (HEK-293T; [3]): 0.78% and 4% | Population Mitochondria Different-Phenotype (%) (HEK-293T; [3]): 20.31% and 10% | Population Mitotic Cells (%) (HEK-293T; [3]): 78.75% and 86.96% | Population Normal (%) (HEK-293T; [3]): 100% | Population Pyknosed Nuclei (%) (HEK-293T; [3]): 23.46% and 63.45% | Total Cell Count (HEK-293T; [3]): 341 and 145 | Population Apoptotic (%) (HEK-293T; [4]): 65.09% and 50.43%
